Experimental data published in ChEMBL document CHEMBL1152353, “Pyrimido[5,4-e][1,2,4]triazine-5,7(1H,6H)-dione derivatives as novel small molecule chaperone amplifiers” (Bioorg Med Chem Lett, 2009).
Calls of active or inactive are those of the source. The rule behind the calls is not given here.

Key:
[1] = molecular target: T1, Heat shock factor protein 1 (Homo sapiens) (UniProt Q00613); experiment: Amplification of HSF1 transcriptional activity in human HeLa cells assessed as granule formation pretreated for 3 hrs by immunocytochemical staining; type: cell-based
T1 sequence (whole entry): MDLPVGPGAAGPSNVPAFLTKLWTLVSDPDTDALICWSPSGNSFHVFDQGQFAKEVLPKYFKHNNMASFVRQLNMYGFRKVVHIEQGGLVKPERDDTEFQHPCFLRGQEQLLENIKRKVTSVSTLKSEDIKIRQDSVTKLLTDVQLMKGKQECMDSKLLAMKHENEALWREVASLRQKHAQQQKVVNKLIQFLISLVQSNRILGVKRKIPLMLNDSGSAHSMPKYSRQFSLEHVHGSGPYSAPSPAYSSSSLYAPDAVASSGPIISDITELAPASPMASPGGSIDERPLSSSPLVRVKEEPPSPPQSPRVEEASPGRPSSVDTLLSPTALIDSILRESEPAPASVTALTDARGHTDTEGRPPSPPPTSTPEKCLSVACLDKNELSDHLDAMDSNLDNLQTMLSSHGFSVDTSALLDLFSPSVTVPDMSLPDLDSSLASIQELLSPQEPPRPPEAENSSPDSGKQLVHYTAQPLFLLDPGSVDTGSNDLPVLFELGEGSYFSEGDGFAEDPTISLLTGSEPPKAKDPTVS
Summary of the method: (§1)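 HeLa cells pretreated with compound 1 h, then mild heat shock 41 °C for 2 h, no recovery; control arm pretreated 3 h at 37 °C without heat shock. Compound diluted 200-fold, 0.3 to 80 µM range.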

SK-N-SH [2] = experiment: Cytoprotection against rotenone stress-induced toxicity in human SK-N-SH cells after 48 hrs by MTS assay; type: functional, cell-based; conditions: Homo sapiens, SK-N-SH, 48 h; read-out: EC50
Summary of the method: (§2)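 SK-N-SH neuroblastoma cells (within passage 6) seeded in DMEM with 0.1% FBS for 18 h, then fresh medium with 200 nM rotenone (final) plus compound, 0.019 to 10 µM. Incubated 48 h, then MTS viability read. Cytoprotection expressed as viability increase over the rotenone DMSO control; EC50 = concentration giving half-maximal protection. Data averaged over multiple tests.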

SK-N-SH [3] = experiment: Cytoprotection against rotenone stress-induced toxicity in human SK-N-SH cells assessed as increase in cell viability after 48 hrs by MTS assay relative to control; type: functional; parameters: concentration or dose not given beside the values; summary of the method: as §2
[4] = (§3) Cytotoxicity against human HeLa cells after 72 hrs by MTS assay; type: cell-based; conditions: HeLa cells
Summary of the method: (§4)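 HeLa (8000 cells/well) or SK-N-SH (14,000 cells/well) cells seeded in DMEM with 10% FBS for 18 h. Compound added at 1:200 dilution, final 0.3 to 80 µM, 0.5% v/v DMSO. Exposure 72 h, then MTS/PMS for 4 h, SDS to 1.4% w/v, absorbance at 492 nm. CC50 = concentration giving half-maximal cytotoxicity.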

[5] = Cytotoxicity against human SK-N-SH cells after 72 hrs by MTS assay; type: cell-based; summary of the method: as §4
SH-SY5Y [6] = experiment: Cytoprotection against oxygen-glucose deprivation-induced cytotoxicity in human SH-SY5Y cells at 0.5 uM after 28 hrs by MTS assay; type: functional
Summary of the method: (§5)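 SH-SY5Y cells plated on collagen I-coated wells, grown 16–24 h in complete medium, washed twice in deoxygenated glucose- and serum-free medium; compound added within 1 h before OGD. Chambers flushed with 95% N₂/5% CO₂, residual O₂ <1%, held at 37 °C for 28 h. MTS viability; cytoprotection = (MTS_compound − MTS_DMSO)/MTS_DMSO × 100% versus OGD DMSO control.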

SH-SY5Y [7] = experiment: Cytoprotection against oxygen-glucose deprivation-induced cytotoxicity in human SH-SY5Y cells at 1 uM after 28 hrs by MTS assay; type: functional; summary of the method: as §5
SH-SY5Y [8] = experiment: Cytoprotection against oxygen-glucose deprivation-induced cytotoxicity in human SH-SY5Y cells at 2.5 uM after 28 hrs by MTS assay; type: functional; summary of the method: as §5
HeLa [9] = experiment: Cytotoxicity against human HeLa cells at 80 uM after 72 hrs by MTS assay; type: cell-based; summary of the method: as §4
HeLa [10] = experiment: as §3; type: cell-based; conditions: hela, 72 h; summary of the method: as §4
SK-N-SH [11] = experiment: Cytoprotection against rotenone stress-induced toxicity in human SK-N-SH cells at 0.63 uM after 48 hrs by MTS assay; type: functional; summary of the method: as §2
SK-N-SH [12] = experiment: Cytoprotection against rotenone stress-induced toxicity in human SK-N-SH cells at 1.25 uM after 48 hrs by MTS assay; type: functional; summary of the method: as §2
[13] = molecular target: T1, Heat shock factor protein 1 (Homo sapiens); experiment: Amplification of HSF1 transcriptional activity in human HeLa cells assessed as […] granule count at 80 uM by immunocytochemical staining; type: cell-based; summary of the method: as §1

With `CCn1nc(-c2cccs2)nc2c(=O)n(C)c(=O)nc1-2` the Activity [1] was “inactive”, the EC50 (SK-N-SH [2]) was 0.41 µM and the Activity (SK-N-SH [3]) was 53%. It also gave a CC50 at 72 h [4] of 10.5 µM, a CC50 at 72 h [5] of 9.9 µM and an Activity (SH-SY5Y [6]) of 18%. The Activity (SH-SY5Y [7]) was 48% and the Activity (SH-SY5Y [8]) was 14%.
With `CCCCn1nc(-c2nc3ccccc3[nH]2)nc2c(=O)n(C)c(=O)nc1-2` the Activity (HeLa [9]) was 76%, the Activity [1] was “inactive” and the EC50 (SK-N-SH [2]) was 1.9 µM. The Activity (SK-N-SH [3]) was 59%, the Activity (HeLa [10]) was “Not Active” and the CC50 at 72 h [5] was 13.1 µM.
In the case of `CCCCn1nc(-c2nccs2)nc2c(=O)n(C)c(=O)nc1-2`, the Activity [1] is reported as “inactive”, the Activity (SK-N-SH [11]) is reported as 55% and the Activity (SK-N-SH [3]) is reported as 55%. It also gave a CC50 at 72 h [4] of 2.5 µM, a CC50 at 72 h [5] of 1.4 µM and an Activity (SH-SY5Y [6]) of 7%. For the same molecule, the Activity (SH-SY5Y [7]) was 23% and the Activity (SH-SY5Y [8]) was 39%.
With `CCCCn1nc(-c2ccc(C)o2)[n+]([O-])c2c(=O)n(C)c(=O)nc1-2` the Activity [1] was “inactive”, the Activity (SK-N-SH [12]) was 49% and the Activity (SK-N-SH [3]) was 49%. The CC50 at 72 h [4] was 9 µM and the CC50 at 72 h [5] was 6.6 µM.
With `CCn1nc(-c2ccc[nH]2)[n+]([O-])c2c(=O)n(C)c(=O)nc1-2` the Activity [1] was “inactive”, the EC50 (SK-N-SH [2]) was 0.17 µM and the Activity (SK-N-SH [3]) was 35%. The CC50 at 72 h [4] was 5.2 µM and the CC50 at 72 h [5] was 1.9 µM.
In the case of `CCn1nc(-c2ccc(C)o2)nc2c(=O)n(C)c(=O)nc1-2`, the Activity [1] is reported as “inactive”, the EC50 (SK-N-SH [2]) is reported as 1.84 µM and the Activity (SK-N-SH [3]) is reported as 50%. The CC50 at 72 h [4] was 22.3 µM and the CC50 at 72 h [5] was 8.2 µM.
For `CC(C)CCn1nc(-c2nc3ccccc3s2)nc2c(=O)n(C)c(=O)nc1-2`, the Activity [1] was “inactive”, the EC50 (SK-N-SH [2]) was 0.24 µM and the Activity (SK-N-SH [3]) was 44%. It also gave a CC50 at 72 h [4] of 16.9 µM and a CC50 at 72 h [5] of 10.7 µM.
For `CCCn1nc(-c2nc3ccccc3s2)nc2c(=O)n(C)c(=O)nc1-2`, the Activity [1] was “inactive”, the EC50 (SK-N-SH [2]) was 0.55 µM and the Activity (SK-N-SH [3]) was 55%. For the same molecule, the CC50 at 72 h [4] was 15.6 µM, the CC50 at 72 h [5] was 5.4 µM and the Activity [13] was 25%.
For `CCn1nc(-c2ccco2)nc2c(=O)n(C)c(=O)nc1-2`, the Activity [1] was “inactive”, the Activity (SK-N-SH [12]) was 64% and the Activity (SK-N-SH [3]) was 64%. For the same molecule, the CC50 at 72 h [4] was 5.6 µM and the CC50 at 72 h [5] was 2.8 µM.
For `CCn1nc(-c2ncc[nH]2)nc2c(=O)n(C)c(=O)nc1-2`, the Activity [1] was “inactive”, the EC50 (SK-N-SH [2]) was 2.71 µM and the Activity (SK-N-SH [3]) was 62%. The CC50 at 72 h [4] was 11.9 µM and the CC50 at 72 h [5] was 3.6 µM.
For `CCn1nc(-c2ccc[nH]2)nc2c(=O)n(C)c(=O)nc1-2`, the Activity [1] was “inactive”, the EC50 (SK-N-SH [2]) was 0.68 µM and the Activity (SK-N-SH [3]) was 44%. The CC50 at 72 h [4] was 10.7 µM and the CC50 at 72 h [5] was 4.3 µM.
With `CCCCn1nc(-c2nc3ccccc3s2)nc2c(=O)n(C)c(=O)nc1-2` the Activity [1] was “inactive”, the EC50 (SK-N-SH [2]) was 0.23 µM and the Activity (SK-N-SH [3]) was 53%. It also gave a CC50 at 72 h [4] of 8.7 µM, a CC50 at 72 h [5] of 8.4 µM and an Activity (SH-SY5Y [6]) of 14%. For the same molecule, the Activity (SH-SY5Y [7]) was 38% and the Activity (SH-SY5Y [8]) was 80%.
For `CCn1nc(-c2ccc(C)s2)[n+]([O-])c2c(=O)n(C)c(=O)nc1-2`, the Activity [1] was “inactive”, the EC50 (SK-N-SH [2]) was 1.1 µM and the Activity (SK-N-SH [3]) was 57%. For the same molecule, the CC50 at 72 h [4] was 15 µM and the CC50 at 72 h [5] was 27.2 µM.
In the case of `CCCCn1nc(-c2ccccc2)nc2c(=O)n(C)c(=O)nc1-2`, the Activity [1] is reported as “inactive”, the EC50 (SK-N-SH [2]) is reported as 0.49 µM and the Activity (SK-N-SH [3]) is reported as 58%. For the same molecule, the CC50 at 72 h [4] was 18.5 µM and the CC50 at 72 h [5] was 9.8 µM.
